Test results: ChEMBL document CHEMBL4699485, “Discovery and Development of SPR519 as a Potent, Selective, and Orally Bioavailable Inhibitor of PI3Kα and mTOR Kinases for the Treatment of Solid Tumors” (J Med Chem, 2020)
Active and inactive are the calls of the source. No cut-off for these calls is given here.

What was measured:
[1] = target: PI3-kinase p110-alpha/p85-alpha (Homo sapiens, UniProt P42336); experiment: Inhibition of recombinant human full-length N-terminal His-tagged p110 alpha/p85 alpha expressed in baculovirus expression system using PIP2 as substrate preincubated for 15 mins followed by substrate addition and measured after 60 mins by ADP HiLyte 647 tracer bound ADP2 antibody-Tb conjugate based HTRF assay
PI3-kinase p110-alpha/p85-alpha, sequence (P27986 whole entry): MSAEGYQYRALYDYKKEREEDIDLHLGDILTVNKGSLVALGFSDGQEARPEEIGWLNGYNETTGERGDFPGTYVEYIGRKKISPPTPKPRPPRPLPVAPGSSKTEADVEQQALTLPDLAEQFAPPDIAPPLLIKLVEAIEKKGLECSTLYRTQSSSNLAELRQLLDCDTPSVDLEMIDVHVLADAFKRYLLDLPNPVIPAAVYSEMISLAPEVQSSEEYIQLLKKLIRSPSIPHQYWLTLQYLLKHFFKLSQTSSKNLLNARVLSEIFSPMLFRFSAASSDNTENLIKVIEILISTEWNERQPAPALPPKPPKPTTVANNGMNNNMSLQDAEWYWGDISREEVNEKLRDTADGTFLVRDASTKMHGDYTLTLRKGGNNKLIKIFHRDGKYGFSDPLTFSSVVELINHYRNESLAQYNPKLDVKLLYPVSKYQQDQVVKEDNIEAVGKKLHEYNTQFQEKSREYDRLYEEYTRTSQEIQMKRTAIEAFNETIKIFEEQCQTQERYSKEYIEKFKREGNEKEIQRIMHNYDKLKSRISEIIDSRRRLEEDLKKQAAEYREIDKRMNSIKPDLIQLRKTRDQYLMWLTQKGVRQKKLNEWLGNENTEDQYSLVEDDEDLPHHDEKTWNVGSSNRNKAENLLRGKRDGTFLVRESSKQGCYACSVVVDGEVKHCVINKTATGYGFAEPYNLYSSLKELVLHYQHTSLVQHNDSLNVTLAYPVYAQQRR
PI3-kinase p110-alpha/p85-alpha, sequence (P42336 whole entry): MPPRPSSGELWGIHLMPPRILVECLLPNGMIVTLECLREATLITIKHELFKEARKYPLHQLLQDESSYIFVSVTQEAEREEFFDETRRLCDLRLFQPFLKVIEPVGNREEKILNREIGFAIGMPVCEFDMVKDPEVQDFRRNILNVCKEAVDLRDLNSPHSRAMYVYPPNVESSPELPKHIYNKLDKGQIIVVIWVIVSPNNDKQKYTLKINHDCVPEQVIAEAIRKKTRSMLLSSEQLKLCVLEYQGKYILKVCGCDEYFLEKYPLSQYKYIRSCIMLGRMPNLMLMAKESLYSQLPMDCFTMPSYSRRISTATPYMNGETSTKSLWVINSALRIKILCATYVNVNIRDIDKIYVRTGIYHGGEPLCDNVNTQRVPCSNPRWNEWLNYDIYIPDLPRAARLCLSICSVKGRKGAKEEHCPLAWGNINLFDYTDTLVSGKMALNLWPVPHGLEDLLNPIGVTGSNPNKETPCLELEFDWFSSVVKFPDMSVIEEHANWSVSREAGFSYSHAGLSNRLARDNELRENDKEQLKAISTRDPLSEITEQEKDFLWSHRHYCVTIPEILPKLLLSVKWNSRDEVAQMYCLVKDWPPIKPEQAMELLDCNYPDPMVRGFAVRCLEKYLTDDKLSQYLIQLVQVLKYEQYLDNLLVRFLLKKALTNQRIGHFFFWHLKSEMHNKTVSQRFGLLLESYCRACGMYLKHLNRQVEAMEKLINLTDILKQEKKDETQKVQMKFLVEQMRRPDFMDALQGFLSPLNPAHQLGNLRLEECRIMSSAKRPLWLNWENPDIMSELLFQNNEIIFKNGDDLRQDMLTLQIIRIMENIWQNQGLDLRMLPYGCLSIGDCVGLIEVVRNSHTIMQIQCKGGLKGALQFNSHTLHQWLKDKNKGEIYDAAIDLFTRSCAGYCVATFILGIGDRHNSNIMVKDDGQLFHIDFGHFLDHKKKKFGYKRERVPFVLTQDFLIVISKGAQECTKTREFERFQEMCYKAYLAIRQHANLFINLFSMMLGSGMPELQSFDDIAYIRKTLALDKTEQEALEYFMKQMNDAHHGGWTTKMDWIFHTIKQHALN
Method in brief: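 PI3Kα at 150 ng/mL (diluted stock) in 50 mM HEPES pH 7.4, 3 mM MgCl2, 2 mM DTT, 0.05% CHAPS, 50 mM NaCl, 1 mM EGTA. Compound tested over 10–0.001 µM. Final reaction held 50 µM PIP2 and 1 µM ATP. Detection mix added for 1 h, then 665/615 nm ratio read. % inhibition versus concentration fitted by four-parameter nonlinear regression to give IC50.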

A2780 = experiment: Antiproliferative activity against human A2780 cells after 48 hrs by MTT assay; assay type: functional, cell-based; conditions: A2780, 48 h
Method in brief: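 A2780 cells grown in DMEM with 10% FBS, L-glutamine and antibiotics, seeded at 10000 cells/well and allowed to adhere overnight. Treated 48 h across 20 µM–0.001 µM. MTT (5 mg/mL in PBS) added for 4 h, formazan dissolved in DMSO, absorbance read at 550 nm. % inhibition fit to a four-parameter log inhibitor vs response curve.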

[2] = target: Serine/threonine-protein kinase mTOR (Homo sapiens, UniProt P42345); experiment: Inhibition of recombinant human GST-tagged mTOR catalytic domain (1360 to 2549 residues) expressed in baculovirus expression system using GFP-4E-BP1 as substrate preincubated for 15 mins followed by substrate addition and measured after 60 mins by TR-FRET assay
Method in brief: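 Recombinant mTOR (FRAP1) was preincubated 15 min with serially diluted compound (10 µM–0.0005 µM, DMSO) in kinase buffer, 10 µL reaction. GFP-4E-BP1 (400 nM final) and ATP (8 µM final) were added and the reaction ran 1 h at RT. Quench buffer with Tb-anti-p4E-BP1 (pThr46) was added for 1 h at RT. TR-FRET 520/486 nm ratio was fitted by four-parameter sigmoidal regression.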

PC-3 = experiment: Antiproliferative activity against human PC-3 cells after 48 hrs by MTT assay; assay type: functional, cell-based; conditions: PC-3, 48 h
Method in brief: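 PC3 cells grown in RPMI 1640 with 10% FBS and 1% penicillin/streptomycin at 37 °C, 5% CO2, seeded at 10000 cells/well. Treated 48 h across 20 µM–0.001 µM. MTT (5 mg/mL in PBS) added for 4 h, then DMSO solubilization and absorbance at 550 nm. Four-parameter nonlinear fit of % inhibition.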

SK-OV-3 = experiment: Antiproliferative activity against human SK-OV-3 cells after 48 hrs by MTT assay; assay type: functional, cell-based; conditions: SK-OV-3, 48 h
Method in brief: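 SK-OV-3 cells grown in McCoy's 5a with 10% FBS, 100 U/mL penicillin and 100 µg/mL streptomycin at 37 °C, 5% CO2, seeded at 10000 cells/well. Treated 48 h across 20 µM–0.001 µM. MTT (5 mg/mL in PBS) added for 4 h, DMSO solubilization, absorbance read at 550 nm. Four-parameter curve fit of % inhibition.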

[3] = Metabolic stability in dog liver microsomes assessed as parent compound remaining at 10 uM remaining after 120 mins in presence of NADPH by HPLC analysis; assay type: ADME, Canis lupus familiaris, Microsome; conditions: read-out: Stabilty
Method in brief: (§1)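 Compound at 10 µM was incubated with 0.5 mg/mL liver microsomes and 1 mM NADPH (final). Samples were taken at 0, 15, 30, 60 and 120 min and stopped with acetonitrile, then centrifuged and the supernatant analysed by HPLC. Percent parent remaining was set relative to the 0 min peak area (100%).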

[4] = Metabolic stability in mouse liver microsomes assessed as parent compound remaining at 10 uM remaining after 120 mins in presence of NADPH by HPLC analysis; assay type: ADME, Microsome; conditions: read-out: Stabilty; method in brief: as §1
[5] = Metabolic stability in human liver microsomes assessed as parent compound remaining at 10 uM remaining after 120 mins in presence of NADPH by HPLC analysis; assay type: ADME, Microsome; conditions: read-out: Stabilty; method in brief: as §1
[6] = AUC in Swiss mouse at 3 mg/kg, po via gavage by LC-MS/MS analysis; assay type: ADME, organism-based; parameters: dose 3 mg/kg; conditions: in vivo
Method in brief: (§2)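 Female Swiss mice (n=3/group), fasted overnight, given single oral gavage dose in 0.5% CMC/0.5% Tween 80 (10 mL/kg) at 1, 3 or 10 mg/kg. Serial blood sampling at 0.16–8 h into heparinized tubes. Plasma extracted with acetonitrile containing verapamil internal standard and quantified by LC-MS/MS. Cmax, Tmax, AUC and t1/2 derived from the concentration–time profile.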

[7] = Drug uptake in Swiss mouse plasma at 10 mg/kg, po via gavage by LC-MS/MS analysis; assay type: ADME, organism-based; conditions: in vivo; method in brief: as §2
[8] = Cmax in Swiss mouse at 3 mg/kg, po via gavage by LC-MS/MS analysis; assay type: ADME, organism-based; parameters: route oral, dose 3 mg/kg; conditions: in vivo; method in brief: as §2
[9] = Tmax in Swiss mouse at 3 mg/kg, po via gavage by LC-MS/MS analysis; assay type: ADME, organism-based; conditions: in vivo
Method in brief: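 Female Swiss mice (n=3/group) were fasted overnight, then gavaged with compound in 0.5% CMC/0.5% Tween 80 at 10 mL/kg. Serial blood samples at 0.16, 0.5, 1, 2, 4, 6 and 8 h were taken into heparinized tubes and spun to plasma. Plasma was extracted with acetonitrile containing verapamil (400 ng/mL) and quantified by LC-MS/MS against plasma calibration curves. Tmax was derived from the concentration–time profile.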

[10] = Elimination half life in Swiss mouse at 3 mg/kg, po via gavage by LC-MS/MS analysis; assay type: ADME, organism-based; conditions: in vivo, read-out: beta t1/2 (converted); method in brief: as §2
Homo sapiens = species on record: Homo sapiens; experiment: Channel blockade of human ERG G601S mutant expressed in mammalian expression system assessed as effect on surface expression of channel at 1 to 30 uM by HERG-Lite assay; conditions: dose microM 1-30
Method in brief: (§3)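 HERG-lite assay scoring both channel blocking and trafficking inhibition, with test compound at 1, 10 and 30 µM. Geldanamycin (1 µM) served as the trafficking-inhibition reference and astemizole as the standard hERG binder.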

[11] = target: T1, Voltage-gated inwardly rectifying potassium channel KCNH2 (Homo sapiens, UniProt Q12809); experiment: Inhibition of human ERG channel trafficking expressed in mammalian expression system at 1 to 30 uM by HERG-Lite assay; conditions: dose 1-30 µM; method in brief: as §3
T1 sequence (Q12809 whole entry): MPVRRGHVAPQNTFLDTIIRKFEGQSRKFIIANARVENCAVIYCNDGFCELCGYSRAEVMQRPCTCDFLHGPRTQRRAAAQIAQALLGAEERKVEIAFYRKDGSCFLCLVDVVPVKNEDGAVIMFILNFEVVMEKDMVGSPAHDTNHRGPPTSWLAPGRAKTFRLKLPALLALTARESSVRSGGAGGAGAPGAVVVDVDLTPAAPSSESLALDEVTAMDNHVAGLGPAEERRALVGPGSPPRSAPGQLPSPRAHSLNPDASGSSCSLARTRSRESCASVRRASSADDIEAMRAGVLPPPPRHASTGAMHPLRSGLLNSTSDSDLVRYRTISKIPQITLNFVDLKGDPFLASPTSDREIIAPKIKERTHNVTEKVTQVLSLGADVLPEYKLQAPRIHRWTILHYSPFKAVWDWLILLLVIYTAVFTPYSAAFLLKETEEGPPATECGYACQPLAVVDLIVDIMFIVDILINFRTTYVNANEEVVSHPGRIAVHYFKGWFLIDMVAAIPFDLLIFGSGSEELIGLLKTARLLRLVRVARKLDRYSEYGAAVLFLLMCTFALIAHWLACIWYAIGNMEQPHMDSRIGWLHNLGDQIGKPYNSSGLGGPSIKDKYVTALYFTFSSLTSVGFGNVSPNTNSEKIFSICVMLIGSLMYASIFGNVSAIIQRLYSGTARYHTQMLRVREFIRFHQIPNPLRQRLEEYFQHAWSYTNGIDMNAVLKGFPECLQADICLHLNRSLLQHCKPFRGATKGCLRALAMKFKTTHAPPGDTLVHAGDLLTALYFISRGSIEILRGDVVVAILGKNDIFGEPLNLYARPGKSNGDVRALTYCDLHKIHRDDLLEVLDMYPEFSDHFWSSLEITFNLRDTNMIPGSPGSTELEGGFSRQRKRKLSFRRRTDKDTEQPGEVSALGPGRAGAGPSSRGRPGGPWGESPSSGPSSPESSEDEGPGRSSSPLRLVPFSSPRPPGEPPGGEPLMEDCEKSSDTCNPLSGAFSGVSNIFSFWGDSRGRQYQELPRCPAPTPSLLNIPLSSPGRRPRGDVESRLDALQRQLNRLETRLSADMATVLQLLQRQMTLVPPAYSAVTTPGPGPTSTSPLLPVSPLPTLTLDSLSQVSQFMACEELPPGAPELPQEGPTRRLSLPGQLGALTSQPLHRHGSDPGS

[12] = target: T1, Voltage-gated inwardly rectifying potassium channel KCNH2; experiment: Inhibition of human ERG by patch-clamp assay
Cytochrome P450 3A4 = Cytochrome P450 3A4 (Homo sapiens, UniProt P08684); experiment: Inhibition of CYP3A4 in human liver microsomes using isoform-specific probe substrates preincubated for 5 mins followed by NADPH addition by LC-MS/MS analysis; assay type: ADME
Cytochrome P450 3A4, sequence (P08684 whole entry, canonical isoform): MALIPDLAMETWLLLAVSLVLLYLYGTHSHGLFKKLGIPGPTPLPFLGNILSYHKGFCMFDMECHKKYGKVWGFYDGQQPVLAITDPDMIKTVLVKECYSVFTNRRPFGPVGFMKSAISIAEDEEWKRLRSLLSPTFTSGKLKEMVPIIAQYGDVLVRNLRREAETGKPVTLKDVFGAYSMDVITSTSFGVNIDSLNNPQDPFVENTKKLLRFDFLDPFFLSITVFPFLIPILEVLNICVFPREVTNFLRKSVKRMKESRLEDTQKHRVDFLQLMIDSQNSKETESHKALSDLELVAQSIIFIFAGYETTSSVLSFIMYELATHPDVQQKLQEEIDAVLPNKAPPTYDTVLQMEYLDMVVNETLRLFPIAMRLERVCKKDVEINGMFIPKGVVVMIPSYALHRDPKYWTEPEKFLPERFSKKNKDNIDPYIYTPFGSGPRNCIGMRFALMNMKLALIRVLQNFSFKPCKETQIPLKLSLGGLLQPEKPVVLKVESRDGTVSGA
Method in brief: (§4)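 Human liver microsomes premixed with buffer and a CYP-specific FDA-recommended probe substrate, then spiked with inhibitor, in duplicate. After 5 min preincubation at 37 °C, reaction started with NADPH and run at 37 °C for a set time, then quenched. Metabolite formation quantified by HPLC/LC-MS/MS to derive the concentration giving 50% inhibition.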

Cytochrome P450 2C19 = Cytochrome P450 2C19 (Homo sapiens, UniProt P33261); experiment: Inhibition of CYP2C19 in human liver microsomes using isoform-specific probe substrates preincubated for 5 mins followed by NADPH addition by LC-MS/MS analysis; assay type: ADME; method in brief: as §4
Cytochrome P450 2C19, sequence (P33261 whole entry, canonical isoform): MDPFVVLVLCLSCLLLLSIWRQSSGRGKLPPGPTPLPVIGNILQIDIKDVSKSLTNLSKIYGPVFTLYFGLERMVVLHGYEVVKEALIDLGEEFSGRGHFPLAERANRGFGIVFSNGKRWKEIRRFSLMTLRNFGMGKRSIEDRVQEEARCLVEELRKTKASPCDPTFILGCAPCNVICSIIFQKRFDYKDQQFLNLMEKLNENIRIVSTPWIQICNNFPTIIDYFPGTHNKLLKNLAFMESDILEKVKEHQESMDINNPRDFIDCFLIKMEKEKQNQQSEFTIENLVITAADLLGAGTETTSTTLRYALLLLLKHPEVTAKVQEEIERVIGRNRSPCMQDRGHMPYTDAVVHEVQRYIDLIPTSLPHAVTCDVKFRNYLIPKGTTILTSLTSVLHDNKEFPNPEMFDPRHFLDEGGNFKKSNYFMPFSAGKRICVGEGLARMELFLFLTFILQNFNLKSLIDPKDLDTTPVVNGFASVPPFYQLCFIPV

Cytochrome P450 2D6 = Cytochrome P450 2D6 (Homo sapiens, UniProt P10635); experiment: Inhibition of CYP2D6 in human liver microsomes using isoform-specific probe substrates preincubated for 5 mins followed by NADPH addition by LC-MS/MS analysis; assay type: ADME; method in brief: as §4
Cytochrome P450 2D6, sequence (P10635 whole entry, canonical isoform): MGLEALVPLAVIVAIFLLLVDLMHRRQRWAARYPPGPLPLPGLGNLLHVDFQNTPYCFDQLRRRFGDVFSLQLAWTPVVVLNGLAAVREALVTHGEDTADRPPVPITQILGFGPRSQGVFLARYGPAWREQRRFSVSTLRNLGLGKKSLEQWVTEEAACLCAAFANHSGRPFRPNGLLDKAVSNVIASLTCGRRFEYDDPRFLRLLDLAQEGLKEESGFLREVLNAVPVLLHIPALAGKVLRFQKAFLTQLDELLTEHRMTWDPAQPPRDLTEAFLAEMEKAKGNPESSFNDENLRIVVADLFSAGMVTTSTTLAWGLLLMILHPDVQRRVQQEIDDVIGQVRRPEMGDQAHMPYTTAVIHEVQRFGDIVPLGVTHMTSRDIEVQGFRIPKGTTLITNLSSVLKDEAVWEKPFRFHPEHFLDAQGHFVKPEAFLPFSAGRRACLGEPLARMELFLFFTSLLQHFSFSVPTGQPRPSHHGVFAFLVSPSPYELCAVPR

SMILES	IC50 [1] [nM]	IC50 (A2780) [nM]	IC50 [2] [nM]	EC50 (PC-3) [nM]	EC50 (SK-OV-3) [nM]	other results
Cc1nc(N)sc1-c1nc(Oc2ccc(C(=O)N(C)C)cc2)nc(N2CCOCC2)n1	140	1100				
CN(C)C(=O)c1ccc(Oc2nc(-c3cnc(N)nc3)nc(N3CCOCC3)n2)cc1	270	560	960	800	220	
Cc1nc(N)ccc1-c1nc(Oc2ccc(C(=O)N(C)C)cc2)nc(N2CCOCC2)n1	3400	> 10000				
CN(C)C(=O)c1ccc(Oc2nc(-c3cccc4[nH]ncc34)nc(N3CCOCC3)n2)cc1		520	1350	1970	520	remaining at 2 h, 10 µM [3]: 83%; remaining at 2 h, 10 µM [4]: 45%; remaining at 2 h, 10 µM [5]: 100%; AUC [6]: 5.25 µM·h
Cc1cc(N)ncc1-c1nc(Oc2ccc(C(=O)N(C)C)cc2)nc(N2CCOCC2)n1	> 10000	> 10000				
CN(C)C(=O)c1ccc(Oc2nc(-c3cnc(N)[nH]3)nc(N3CCOCC3)n2)cc1	900	2360				
CN(C)C(=O)c1ccc(Oc2nc(-c3cccc(O)c3)nc(N3CCOCC3)n2)cc1	10	90				Drug uptake [7]: Not Active
CN(C)C(=O)c1ccc(Oc2nc(-c3cccc4[nH]nnc34)nc(N3CCOCC3)n2)cc1	> 10000	> 10000				
CN(C)C(=O)c1ccc(Oc2nc(-c3cccc4[nH]ccc34)nc(N3CCOCC3)n2)cc1	560	900				
CN(C)C(=O)c1ccc(Oc2nc(-c3ccc(N)nc3)nc(N3CCOCC3)n2)cc1	210	200	200	280	210	remaining at 2 h, 10 µM [3]: 93%; remaining at 2 h, 10 µM [4]: 102%; remaining at 2 h, 10 µM [5]: 93%; AUC [6]: 10.9 µM·h; Cmax [8]: 2010 nM; Tmax [9]: 1.4 h; half-life [10]: 162 min; Activity (Homo sapiens): Active; inhibition (INH) [11]: Not Active; IC50 [12]: > 1 µM; IC50 (Cytochrome P450 3A4): > 10 µM; IC50 (Cytochrome P450 2C19): > 10 µM; IC50 (Cytochrome P450 2D6): > 10 µM
CN(C)C(=O)c1ccc(Oc2nc(-c3ccnc4[nH]ccc34)nc(N3CCOCC3)n2)cc1	80	370	220	300	370	remaining at 2 h, 10 µM [3]: 77%; remaining at 2 h, 10 µM [4]: 68%; remaining at 2 h, 10 µM [5]: 92%; AUC [6]: 16.8 µM·h; Cmax [8]: 3080 nM; Tmax [9]: 1 h; half-life [10]: 168 min; Activity (Homo sapiens): Active; inhibition (INH) [11]: Not Active; IC50 [12]: > 10 µM; IC50 (Cytochrome P450 3A4): > 10 µM; IC50 (Cytochrome P450 2C19): > 10 µM; IC50 (Cytochrome P450 2D6): > 10 µM
Cc1cc(-c2nc(Oc3ccc(C(=O)N(C)C)cc3)nc(N3CCOCC3)n2)cnc1N	460	1500				
